Assay outcomes (PubChem BioAssay)
GPR7 antag: human neuropeptides B/W receptor 1 antagonism. P48145. GPR7-expressing cells, fluorescence antagonist assay. actives 1.1% (n = 290,000). inhibition, % at 4.4 µM. AID 1861; in the data active = inhibition above about 16%, passing the limit was not always enough;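 also: cells stimulated with the agonist NPW; 0% = agonist with vehicle and 100% = vehicle without agonist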
OX1R antag-1: antagonists of human orexin 1 receptor; O43613; CHO/OX1R cells, Fluo-8 calcium fluorescence, orexin A; inhibition, % at 5 µM; actives 0.43% (n = 330,000);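 active = inhibition above its plate's threshold, mean inhibition of all tested compounds on the plate plus 3 SD, cut at about 37% in these data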;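 also: 0% = orexin A challenge wells and 100% = SB-334867-A antagonist wells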
Target sequence (O43613 whole entry, looked up): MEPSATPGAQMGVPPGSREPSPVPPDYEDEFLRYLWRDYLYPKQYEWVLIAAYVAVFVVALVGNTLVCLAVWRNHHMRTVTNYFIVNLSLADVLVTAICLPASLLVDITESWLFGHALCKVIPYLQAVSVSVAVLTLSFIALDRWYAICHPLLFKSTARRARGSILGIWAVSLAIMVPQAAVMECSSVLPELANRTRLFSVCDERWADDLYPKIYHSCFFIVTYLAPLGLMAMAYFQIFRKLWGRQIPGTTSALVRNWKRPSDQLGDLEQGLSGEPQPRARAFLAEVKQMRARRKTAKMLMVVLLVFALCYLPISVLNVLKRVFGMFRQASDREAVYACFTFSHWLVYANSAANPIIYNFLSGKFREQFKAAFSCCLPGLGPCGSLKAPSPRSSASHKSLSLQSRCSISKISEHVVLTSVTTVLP
OX1R antag-2: blocks the human orexin 1 receptor | O43613 | OX1R-expressing cells, FRET antagonist read-out | inhibition, % at 6.6 µM | actives 1.8% (n = 330,000); in the data active = inhibition mostly above about 38%, no sharp cut-off; inactive = mostly below about 40%;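 also: 0% = agonist challenge alone and 100% = reference antagonist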
GalR3 antag: blocks the human galanin receptor 3 | HEK293 GalR3-CNG cAMP membrane potential fluorescence; galR3 body fused to GalR1 C-terminus | AID 651719 | O60755 | actives 0.44% (n = 360,000) | inhibition, % at 3 µM;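 active = inhibition above the screen-wide average plus 3 SD, cut at about 13% in these data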;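 also: forskolin and galanin both at EC90 stimulate the cells; cAMP rise reported by CNG channel membrane potential dye signal; 0% = forskolin plus galanin with DMSO and 100% = forskolin alone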
CHO parental Ca: signal in parental CHO cells, OX1R antagonist counter-screen | inhibition, % at 5.6 µM | actives 0.63% (n = 330,000) | parental CHO-K1, ATP-induced calcium, Fluo-8 fluorescence | AID 463079;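 active = inhibition above that plate's mean sample inhibition plus 3 SD, cut at about 26% in these data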;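 also: 0% = ATP-challenged DMSO wells and 100% = DMSO wells without ATP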
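Assay system – parental CHO cells · Reagent – ATP stimulus · Detection – intracellular calcium via Fluo-8 no-wash fluorescent dye · Evaluation – percent inhibition of ATP-evoked calcium rise, normalized to controls · Controls – ATP wells versus no-ATP DMSO wells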
OX1R Fluo8 conf: confirmation of human orexin 1 receptor antagonists; shares compounds with OX1R antag-1; actives 38% (n = 1,100); CHO/OX1R cells, orexin A calcium Fluo-8 fluorescence; inhibition, % at 5 µM; in the data active = inhibition above about 29%;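 also: 0% = agonist challenge alone and 100% = reference antagonist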
CHO Ca triplic: counter-screen: parental CHO calcium response change, triplicate | shares compounds with OX1R antag-1 | parental CHO-K1, ATP-induced calcium, Fluo-8 fluorescence | inhibition, % at 5.6 µM | actives 9.3% (n = 1,100) | AID 492965;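 active = inhibition above a per-plate limit, the mean inhibition of that plate's test compounds plus 3 SD, cut at about 25% in these data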;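 also: 0% = ATP challenge with DMSO and 100% = DMSO without ATP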
OX1R HTRF confirm: OX1R (human) antagonism, HTRF confirmed | inhibition, % at 6.6 µM | OX1R-expressing cells, HTRF antagonist assay | AID 492964 | actives 49% (n = 1,800) | shares compounds with OX1R antag-2; in the data active = inhibition above about 55%;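 also: CHO cells expressing OX1R stimulated with orexin A at about EC80; 0% = agonist challenge alone and 100% = reference antagonist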
CHO-K1 HTRF cnt: signal in parental CHO-K1 cells, OX1R antagonist counter-screen. inhibition, % at 6.6 µM. HTRF counterscreen. actives 48% (n = 1,800). shares compounds with OX1R antag-2; in the data active = inhibition above about 17%;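 also: 0% = agonist challenge with vehicle and 100% = vehicle alone without agonist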
Numbers without * were called inactive; . = no result given; + = active, no number. Only some compounds are listed: those with a hit (about 3.1% of all), similar ones and a draw of the others.

SMILES	GPR7 antag	OX1R antag-1	OX1R antag-2	GalR3 antag	CHO parental Ca	OX1R HTRF confirm	CHO-K1 HTRF cnt	others
O=C1NCN(c2ccccc2)C12CCN(C(c1ccnc3ccccc13)c1nnnn1C1CCCCC1)CC2 (stereo not given)	.	.	.	-6	.	.	.
COc1ccc(-c2nn(CCC#N)cc2C(=O)Nc2cccc([N+](=O)[O-])c2)cc1OC	-18	.	.	-9	.	.	.
OCCNc1c2c(nc3ccccc13)CCCC2	4	6	5	-3	5	.	.
Cc1nc2c(=O)n(C)c(=O)nc-2n(C)n1	-15	2	+	-5	-8	84*	100*
Cn1cc(/C=C2\C(=O)NC(=O)N(c3ccccc3)C2=O)c2ccccc21	-7	54*	9	-8	0	.	.	OX1R Fluo8 conf=-5;CHO Ca triplic=-5
Brc1ccc(-[n+]2c(-c3ccccc3)cc(-c3ccccc3)cc2-c2ccccc2)cc1	.	25	28	-12	13	.	.
O=C1C(=O)c2cccc3cccc1c23	2	-2	101*	4	-7	31	42*
Cc1nn(CC(C)C)c(Cl)c1C(=O)O	-4	-5	7	-5	15	.	.
CCCCCCn1c(=O)c(C(=O)Nc2ncccc2C)c(O)c2ccccc21	-7	30	13	-12	20	.	.	OX1R Fluo8 conf=0;CHO Ca triplic=6
COc1ccc(/C=C/C2=CCN(C)CC2)cc1	-4	4	9	-3	-9	.	.
COC(=O)C1=C(c2ccccc2OCc2ccccc2)C[C@@H]2CC[C@H]1N2C(=O)NCCOc1ccccc1Cl	.	62*	53*	-8	-11	70*	-2	OX1R Fluo8 conf=33*;CHO Ca triplic=-10
Cc1ncc(CN2CCCC(C(=O)c3sccc3C)C2)s1 (stereo not given)	-4	-29	15	-6	-6	.	.
CN(C)S(=O)(=O)c1cc(NC(=O)COC(=O)Cc2ccccc2)ccc1Cl	-3	-10	14	-2	-13	.	.
CSCCC(c1nnnn1C1CCCCC1)N1CCC2(CC1)C(=O)NCN2c1ccccc1 (stereo not given)	.	.	.	-6	.	.	.
Cc1nc2ccccc2c(=O)n1-c1ccc(F)cc1F	-1	-13	14	-2	-2	.	.
Cn1c(O)c(N=Nc2ccc(S(=O)(=O)N3CCOCC3)cc2)c(=O)n(C)c1=O	-1	3	86*	-1	-10	50	74*
CN1CC=C2C(C#N)=C(N)C(C#N)(C#N)C(c3ccncc3)C2C1 (stereo not given)	-10	-2	102*	.	1	18	24*
COC12c3ccccc3-c3ccccc3C1C(C(=O)O)C2C(=O)O (stereo not given)	.	.	.	-5	.	.	.
CC1CN2C(=O)C1(c1ccccc1)C(=O)NC2=S (stereo not given)	.	.	.	0	.	.	.
O=[N+]([O-])c1ccc(N2CCOCC2)c2ccncc12	0	-17	107*	4	-12	47	65*
CCOc1cc(CNCCc2c[nH]c3ccccc23)cc(Cl)c1OC	1	-37	105*	-10	-17	17	3
CCCCCCCCn1sccc1=O	.	37*	10	-5	8	.	.	OX1R Fluo8 conf=36*;CHO Ca triplic=21
CCOC(=O)c1c(N)n(Cc2ccc(OC)cc2)c2nc3ccccc3nc12	8	.	.	-6	.	.	.
OCC#CC[N+]1(CC#Cc2ccccc2)CCOCC1	-1	-5	21	-1	12	.	.
Clc1ccccc1CNC1CN2CCC1CC2 (stereo not given)	-3	2	12	-1	0	.	.
SMILES	GPR7 antag	OX1R antag-1	OX1R antag-2	GalR3 antag	CHO parental Ca	OX1R HTRF confirm	CHO-K1 HTRF cnt	others
Cc1ccc(-c2cc(-c3ccccc3)cc(-c3ccccc3)[n+]2-c2ccc(C(=O)O)cc2)cc1	.	-6	27	-8	-2	.	.
O=c1[nH]c(O)c(N=Nc2cc([N+](=O)[O-])ccc2O)c(=O)[nH]1	1	-5	+	3	4	71*	93*
COC(=O)C1=C(c2ccc(F)cc2OCc2ccccc2)C[C@@H]2CC[C@H]1N2C(=O)NCc1ccc(C)cc1	.	56*	22	-8	-3	.	.	OX1R Fluo8 conf=-3;CHO Ca triplic=-15
COC(=O)C1=C(c2cccc(OCc3ccccc3)c2)C[C@@H]2CC[C@H]1N2C(=O)NCc1ccccc1OC	.	52*	10	-2	-7	.	.	OX1R Fluo8 conf=-7;CHO Ca triplic=-5
COC(=O)C1=C(c2ccccc2)C[C@@H]2CC[C@H]1N2C	.	2	3	4	-5	.	.
O=C1C(=O)c2ccccc2-c2ccccc21	5	4	106*	3	-18	61*	29*
Clc1cc(Cl)cc(NC2=NCCS2)c1	-5	-16	4	3	-9	.	.
COC(=O)C1=C(c2ccc3ccccc3c2)C[C@@H]2CC[C@H]1N2C(=O)N1CCCC1	.	5	8	.	-22	.	.
N#CC(C#N)=NNc1ccc(S(N)(=O)=O)cc1	-5	-4	84*	-1	-4	19	-1
COc1cccc(-c2ccc3c(c2)C2c4cnnn4-c4ccccc4C(=O)N2CC3)c1 (stereo not given)	.	.	.	-5	.	.	.
CCOC(=O)c1c(N)n(CCCOC(=O)c2ccco2)c2nc3ccccc3nc12	-6	-11	83*	1	-6	36	22*
CC(C)(OOC1(c2ccccc2)NC(=O)c2ccccc21)c1ccccc1 (stereo not given)	.	.	.	-8	.	.	.
CC1CCCCN1C(=O)c1ccc(N2CC3CC(C2)c2cccc(=O)n2C3)c([N+](=O)[O-])c1 (stereo not given)	-13	2	17	2	2	.	.
Cn1cnc(CCN)c1	.	-1	9	-1	-5	.	.
COc1ccc(NC(=O)N2C[C@@H]3C[C@@H](C2)c2cccc(=O)n2C3)cc1	6	-8	10	-6	-6	.	.
CC(=O)Nc1ccccc1C(=O)OCC(=O)c1ccc2ccccc2c1	16	44*	27	0	17	.	.	OX1R Fluo8 conf=32*;CHO Ca triplic=7
COc1cccc(OP(=O)(Nc2ccccc2)Oc2cccc(OC)c2)c1	-9	45*	60*	.	-4	47	0	OX1R Fluo8 conf=29*;CHO Ca triplic=0
Cn1c(=O)c2nncnc2n(C)c1=O	-10	-12	125*	2	-4	45	75*
